Calls of active or inactive are those of the source. No cut-off for these calls is given here.
Key:
[1] = Induction of nitrite release in phosphate buffer at pH 7.4 at 50 uM after 1.5 hrs by Griess reaction; type: physicochemical; settings: pH 7.4, 1.5 h
Method in brief: (§1)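 Compound at 50 μM was incubated 1.5 h at 37 °C in phosphate buffer pH 7.4 or Tris buffer pH 10.0, both containing 5% DMSO. Nitrite was measured by Griess reaction and expressed as percent of the initial compound concentration; mean of n = 3.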

[2] = Induction of nitrite release in phosphate buffer at pH 10 at 50 uM after 1.5 hrs by Griess reaction; type: physicochemical; settings: Tris buffer, pH 10, 1.5 h, in the assay text read “Tris buffer” for “phosphate buffer”; method in brief: as §1
[3] = Induction of nitroxyl release in 7.5% DMSO and 92.5% phosphate buffer at pH 7.4 at 200 uM after 48 hrs by LC-MS analysis; type: physicochemical; settings: pH 7.4, 48 h
Method in brief: (§2)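 Donor at 200 μM with 1 mM trapping phosphine in 7.5% DMSO/92.5% phosphate buffer pH 7.4, 37 °C, with 5.05 μM 4-hydroxybenzophenone internal standard. Quenched with H₂O₂ after 2 or 48 h, dried, taken up in MeOH. HNO-derived amide quantified by LC–MS (ESI negative) from a standard curve; percent of 1 mol HNO/mol; mean of triplicates.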

[4] = Induction of nitroxyl release in 7.5% DMSO and 92.5% phosphate buffer at pH 7.4 at 200 uM after 2 hrs by LC-MS analysis; type: physicochemical; settings: pH 7.4, 2 h; method in brief: as §2
[5] = Induction of nitrous oxide release in MeOH/TBS buffer at pH 10 at 25 mM after 2 hrs by gas chromatographic analysis; type: physicochemical; settings: pH 10, 2 h, 25000 µM
Method in brief: (§3)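 Compound (0.04 mmol, 25 mM) in a sealed, inert-gas-flushed flask with 0.8 mL solvent: MeOH plus 500 mM Tris (0.2 mM EDTA), 1:1, at pH 7.4 or 10.0, ± 50 mM GSH, 37 °C. Headspace N₂O measured by GC with electron-capture detection against a standard curve. Yield assumes 2 HNO → 1 N₂O; mean of n = 3; pH-10 runs ended near pH 9.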

[6] = Induction of nitrous oxide release in MeOH/TBS buffer at pH 10 at 25 mM after 0.5 hrs by gas chromatographic analysis in presence of glutathione; type: physicochemical; settings: pH 10, 0.5 h, 25000 µM; method in brief: as §3
[7] = Half life in phosphate buffer at pH 7.4 by spectrophotometric method; type: physicochemical
Method in brief: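 Decay followed by loss of diazeniumdiolate absorbance near 245 nm in pH 7.4 phosphate buffer with 5% DMSO at 37 °C. Half-life obtained from linear regression of ln(A_t − A_∞) against time.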

[8] = Induction of nitrous oxide release in MeOH/TBS buffer at pH 10 at 25 mM after 0.5 hrs by gas chromatographic analysis; type: physicochemical; settings: pH 10, 0.5 h, 25000 µM; method in brief: as §3
[9] = Induction of nitrous oxide release in MeOH/TBS buffer at pH 7.4 at 25 mM after 2 hrs by gas chromatographic analysis; type: physicochemical; settings: pH 7.4, 2 h, 25000 µM; method in brief: as §3
[10] = Induction of nitrous oxide release in MeOH/TBS buffer at pH 7.4 at 25 mM after 48 hrs by gas chromatographic analysis in presence of glutathione; type: physicochemical; settings: pH 7.4, 48 h, 25000 µM; method in brief: as §3
[11] = Induction of nitrous oxide release in MeOH/TBS buffer at pH 7.4 at 25 mM after 0.5 hrs by gas chromatographic analysis; type: physicochemical; settings: pH 7.4, 0.5 h, 25000 µM; method in brief: as §3
[12] = Induction of nitrous oxide release in MeOH/TBS buffer at pH 10 at 25 mM after 2 hrs by gas chromatographic analysis in presence of glutathione; type: physicochemical; settings: pH 10, 2 h, 25000 µM; method in brief: as §3
[13] = Induction of nitrous oxide release in MeOH/TBS buffer at pH 7.4 at 25 mM after 48 hrs by gas chromatographic analysis; type: physicochemical; settings: pH 7.4, 48 h, 25000 µM; method in brief: as §3
[14] = Induction of nitrous oxide release in MeOH/TBS buffer at pH 7.4 at 25 mM after 0.5 hrs by gas chromatographic analysis in presence of glutathione; type: physicochemical; settings: pH 7.4, 0.5 h, 25000 µM; method in brief: as §3
[15] = Induction of nitrous oxide release in MeOH/TBS buffer at pH 7.4 at 25 mM after 2 hrs by gas chromatographic analysis in presence of glutathione; type: physicochemical; settings: pH 7.4, 2 h, 25000 µM; method in brief: as §3
[16] = tested on: Heart; experiment: Positive inotropic activity in C57BL/6 mouse Langendorff perfused heart assessed as left ventricular developed pressure at 100 uM measured for 20 mins; type: functional
Method in brief: (§4)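 Hearts from C57BL/6 mice perfused with Krebs-Henseleit buffer. After 20 min stabilisation with buffer, hearts were perfused with test compound (100 μM) or isoproterenol (100 μM, positive inotropic control) for 20 min. Heart rate, diastolic and systolic rates, and left ventricular developed pressure were recorded. Baseline contractile function was measured as LVDP.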

[17] = tested on: Heart; experiment: Positive inotropic activity in C57BL/6 mouse Langendorff perfused heart assessed as rate of relaxation at 100 uM measured for 20 mins; type: functional; method in brief: as §4
[18] = tested on: Heart; experiment: Effect on heart rate in C57BL/6 mouse Langendorff perfused heart at 100 uM measured for 20 mins; type: ADME, tissue-based
Method in brief: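 C57BL/6 mouse hearts perfused with Krebs–Henseleit buffer, stabilized 20 min, then perfused 20 min with compound at 100 μM; isoproterenol 100 μM as positive inotropic control. Heart rate, LVDP and rates of contraction and relaxation recorded.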

[19] = tested on: Heart; experiment: Positive inotropic activity in C57BL/6 mouse Langendorff perfused heart assessed as rate of contraction at 100 uM measured for 20 mins; type: functional; method in brief: as §4
[20] = tested on: Mus musculus; experiment: Effect on heart rate in C57 mouse at 22.5 mg/kg, po after 3 hrs relative to control; type: ADME, organism-based; set-up: dose 22.5 mg/kg, route oral; settings: in vivo
Method in brief: (§5)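 Conscious C57 black mice dosed orally at 22.5 mg/kg (60.345 μmol/kg), vehicle water with 1% methylcellulose; vehicle-only controls (n = 6), treated n = 4 at 1 h, 5 at 3 h, 6 at 6 h. Noninvasive BP (systolic, diastolic; mean = average of the two) and heart rate read at 1, 3, 6 h; each value is the average of three consecutive readings per mouse.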

[21] = tested on: Mus musculus; experiment: Antihypertensive activity in C57 mouse assessed as reduction of mean blood pressure at 22.5 mg/kg, po after 6 hrs relative to control; type: functional; method in brief: as §5
[22] = tested on: Mus musculus; experiment: Effect on heart rate in C57 mouse at 22.5 mg/kg, po after 1 hr relative to control; type: ADME, organism-based; set-up: dose 22.5 mg/kg, route oral; settings: in vivo; method in brief: as §5
[23] = tested on: Mus musculus; experiment: Antihypertensive activity in C57 mouse assessed as reduction of diastolic blood pressure at 22.5 mg/kg, po after 1 to 6 hrs relative to control; type: functional, organism-based; set-up: dose 22.5 mg/kg; settings: Artery, in the assay text read “after 3 to 6 hrs” for “after 1 to 6 hrs”; method in brief: as §5
[24] = tested on: Mus musculus; experiment: Effect on heart rate in C57 mouse at 22.5 mg/kg, po after 6 hrs relative to control; type: ADME, organism-based; set-up: dose 22.5 mg/kg, route oral; settings: in vivo; method in brief: as §5
[25] = tested on: Mus musculus; experiment: Antihypertensive activity in C57 mouse assessed as reduction of systolic blood pressure at 22.5 mg/kg, po after 1 hr relative to control; type: functional, Artery; method in brief: as §5
[26] = tested on: Mus musculus; experiment: Antihypertensive activity in C57 mouse assessed as reduction of mean blood pressure at 22.5 mg/kg, po after 1 hr relative to control; type: functional; method in brief: as §5
[27] = tested on: Mus musculus; experiment: Antihypertensive activity in C57 mouse assessed as reduction of systolic blood pressure at 22.5 mg/kg, po after 6 hrs relative to control; type: functional, Artery; method in brief: as §5
[28] = tested on: Mus musculus; experiment: Antihypertensive activity in C57 mouse assessed as reduction of systolic blood pressure at 22.5 mg/kg, po after 3 hrs relative to control; type: functional, Artery; method in brief: as §5
[29] = tested on: Mus musculus; experiment: Antihypertensive activity in C57 mouse assessed as reduction of mean blood pressure at 22.5 mg/kg, po after 3 hrs relative to control; type: functional; method in brief: as §5

| Compound | Activity [1] | Activity [2] | Activity [3] | Activity [4] | Activity [5] | Activity [6] | half-life [7] | Activity [8] | Activity [9] | Activity [10] | Activity [11] | Activity [12] | Activity [13] | Activity [14] | Activity [15] | further results |
| --- | --- | --- | --- | --- | --- | --- | --- | --- | --- | --- | --- | --- | --- | --- | --- | --- |
| CC(C)N/[N+]([O-])=N/OCS(C)(=O)=O | 0.4% | 4.6% | 4% | 0.31% |  |  |  |  |  |  |  |  |  |  |  |  |
| COS(=O)(=O)CCO/N=[N+](\[O-])NC(C)C | 10.6% | 42% |  |  | 15.1% | 1.2% | 17.1 h | 16.7% | 1.9% | 0.2% | 1.4% | 1.3% | 1.9% | 0.2% | 0.4% |  |
| CC(C)N/[N+]([O-])=N/OCCS(=O)(=O)NOCc1ccccc1 | 6% | 24% | 55.4% | 47.3% | 61.3% | 24.2% | 6.6 h | 56.8% | 9.7% | 0.8% | 3.8% | 30.3% | 27.5% | 0.3% | 0.4% |  |
| CC(C)NCC(O)c1ccc(O)c(O)c1 (configuration not stated) [ISOPROTERENOL] |  |  |  |  |  |  |  |  |  |  |  |  |  |  |  | Activity [16]: 157 cmH2O; Activity [17]: -5882 cmH2O/ms; Activity [18]: 334 bpm; Activity [19]: 5330 cmH2O/ms |
| CC(C)N/[N+]([O-])=N/OCCS(C)(=O)=O | 1.8% | 26% | 61.4% | 51.2% | 62.2% | 0.4% | 15.3 h | 52.9% | 1.6% | 0.1% | 0.5% | 2.2% | 10.4% | 1.3% | 0.9% | Activity [20]: 488 bpm; mean blood pressure [21]: 87.5 mmHg; Activity [22]: 531 bpm; Activity [23]: Active; Activity [16]: 187 cmH2O; Activity [17]: -5330 cmH2O/ms; Activity [24]: 442 bpm; systolic blood pressure [25]: 120.2 mmHg; mean blood pressure [26]: 95.4 mmHg; Activity [18]: 269 bpm; systolic blood pressure [27]: 114.4 mmHg; systolic blood pressure [28]: 103.4 mmHg; mean blood pressure [29]: 83.6 mmHg; Activity [19]: 5698 cmH2O/ms |
| CC(=O)OCO/N=[N+](\[O-])NC(C)C |  |  |  |  |  |  | 0.683 h |  |  |  |  |  |  |  |  |  |
| [Na+].[Na+].[O-][N+]([O-])=NO [ANGELI'S SALT] |  |  | 85.7% | 85.9% |  |  |  |  |  |  |  |  |  |  |  |  |
| CONS(=O)(=O)CCO/N=[N+](\[O-])NC(C)C | 0.8% | 10.4% | 51.3% | 46.2% | 62.9% | 17.3% | 8.9 h | 52.6% | 12.9% | 1.8% | 5.9% | 29% | 33.5% | 0.4% | 0.5% |  |
| CC(C)N(C(=O)OC(C)(C)C)/[N+]([O-])=N/OCCS(C)(=O)=O | 28.6% | 25.4% | 7.2% | 5.1% |  |  |  |  |  |  |  |  |  |  |  |  |
| CC(C)N[N+]([O-])=N[O-].[Na+] | 62% | 36% | 5.1% | 5.4% | 5.7% | 8.5% | 0.0383 h | 5.9% | 8.3% | 6.8% | 9.4% | 9.5% | 7% | 6.1% | 7.4% |  |

Reference: ChEMBL document CHEMBL2176969, “O2-sulfonylethyl protected isopropylamine diazen-1-ium-1,2-diolates as nitroxyl (HNO) donors: synthesis, β-elimination fragmentation, HNO release, positive inotropic properties, and blood pressure lowering studies” (J Med Chem, 2012)
